Published values from different studies.
Compare with care: the assays were run in different laboratories.
CSF1R: Macrophage colony-stimulating factor 1 receptor (CSF1R, Homo sapiens, UniProt P07333)
CSF1R autoinhibited: Macrophage colony-stimulating factor 1 receptor, autoinhibited (CSF1R, Homo sapiens, UniProt P07333)

SMILES	target	effect on	technique	concentration	remaining binding [%]
O=C(NCC1CCOCC1)c1n[nH]cc1NC(=O)c1c(F)cccc1F	CSF1R	binding	competition with immobilised ligand	1 µM	100
O=C(NCCCN1CCOCC1)c1ccc(Nc2nccc(-c3cc4ccccc4s3)n2)cc1	CSF1R autoinhibited	binding	competition with immobilised ligand	1 µM	83
O=C(Nc1c[nH]nc1C(=O)NC1CCNCC1)c1cc(F)cc(F)c1	CSF1R	binding	competition with immobilised ligand	1 µM	100
O=c1nc(-c2ccccn2)sc2ccccc12	CSF1R	cell-free assay	competition with immobilised ligand	1 µM	85
O=C(c1ccc(Nc2ncc(Cl)c(-c3cc4ccccc4s3)n2)cc1)N1CCC(N2CCCC2)CC1	CSF1R	binding	competition with immobilised ligand	1 µM	24
COc1cnc(Nc2cccc(S(N)(=O)=O)c2)nc1N1CCN(c2ccccc2)CC1	CSF1R	binding	competition with immobilised ligand	1 µM	100
CC(=O)C1=C(C)N(c2cccc(C(F)(F)F)c2)C(=O)N[C@@H]1c1ccc(C#N)nc1	CSF1R autoinhibited	cell-free assay	competition with immobilised ligand	1 µM	100
COc1cnc(Nc2cccc(S(N)(=O)=O)c2)nc1N1CCN(c2ccccc2)C(=O)C1	CSF1R autoinhibited	binding	competition with immobilised ligand	1 µM	87
Cc1cnn2ncc(-c3ccnc(N(C)C)n3)c2c1	CSF1R	binding	–	1 µM	100
O=C(c1ccc(Nc2ncc(Cl)c(-c3ccc(Cl)s3)n2)cc1)N1CCC(N2CCCC2)CC1	CSF1R	binding	competition with immobilised ligand	1 µM	5.1
CCN1CCN(Cc2ccc(C(=O)Nc3ccc(C)c(Oc4ccc5c(c4)CC(=O)N5)c3)cc2C(F)(F)F)CC1	CSF1R	binding	competition with immobilised ligand	1 µM	2
CC1CCCN1c1nccc(-c2cnn3ncccc23)n1 (stereo not shown)	CSF1R	binding	–	1 µM	100
COc1ccc2c(O[C@@H]3C[C@H]4C(=O)N[C@]5(C(=O)O)CC5/C=C\CCCCC[C@H](NC(=O)OC5CCCC5)C(=O)N4C3)cc(-c3csc(NC(=O)C(C)C)n3)nc2c1C (stereo partly shown)	CSF1R	cell-free assay	competition with immobilised ligand	1 µM	71
O=C(c1ccc(Nc2nccc(-c3cc4ccccc4s3)n2)cc1)N1CCC(N2CCCC2)CC1	CSF1R	binding	competition with immobilised ligand	1 µM	42
CN(C)c1nccc(-c2cnn3ncccc23)n1	CSF1R	binding	–	1 µM	100
Cc1nc(NC(=O)N2CCC[C@H]2C(N)=O)sc1-c1ccnc(C(C)(C)C(F)(F)F)c1	CSF1R autoinhibited	binding	competition with immobilised ligand	10 µM	98
CN(C)c1ncc(F)c(-c2cnn3ncccc23)n1	CSF1R	binding	–	1 µM	91
O=C(NCCCN1CCOCC1)c1ccc(Nc2ncc(Cl)c(-c3ccc(Cl)s3)n2)cc1	CSF1R	binding	competition with immobilised ligand	1 µM	15
COc1ncc2cc3ccccc3nc2c1C#N	CSF1R	cell-free assay	competition with immobilised ligand	5 µM	96

SMILES	target	effect on	technique	concentration	remaining binding [%]
CC(C)(C)c1ccc(-c2nc(CBr)nn2-c2cccc(O)c2)cc1	CSF1R	cell-free assay	competition with immobilised ligand	10 µM	98
CN([C@@H]1CCc2c(CC(=O)O)c3cc(S(C)(=O)=O)ccc3n2C1)S(=O)(=O)c1ccc(F)cc1	CSF1R autoinhibited	cell-free assay	competition with immobilised ligand	1 µM	93
COc1ccnn2ncc(-c3ccnc(N(C)C)n3)c12	CSF1R	binding	–	1 µM	100
C[C@@H]1CN(c2ccc3ncc(-c4ccc5[nH]nc(C6CC6)c5c4)n3n2)C[C@H](C)O1	CSF1R	binding	competition with immobilised ligand	0.5 µM	100
CCOCCn1cc(C(=O)Nc2ccc(-n3nc(-c4cccnc4)cc3C(F)(F)F)cn2)ccc1=O	CSF1R autoinhibited	cell-free assay	competition with immobilised ligand	1 µM	100
c1cncc(-c2cccc(Nc3nccc(NC4CCCCC4)n3)c2)c1	CSF1R	binding	competition with immobilised ligand	10 µM	0.15
N[C@H]1CCN(c2nccc(-c3cnn4ncccc34)n2)C1	CSF1R	binding	–	1 µM	100
C=CC(=O)N1CCC(C(=O)NCC(=O)N2CCN(c3nc(-c4cnc(N)nc4C(F)F)nc(N4CCOCC4)n3)CC2)CC1	CSF1R autoinhibited	binding	competition with immobilised ligand	1 µM	20
CN(C)c1nccc(-c2cnc3ncccn23)n1	CSF1R	binding	–	1 µM	100
C[C@@H](c1ccc(-n2cnc3c(N)ncnc32)cc1)N1CCc2nn(C)c(Cc3ccccc3)c2C1=O	CSF1R autoinhibited	binding	competition with immobilised ligand	0.1 µM	81
CNC(=O)[C@@H]1CC[C@@H](n2c(-c3ccc4cnccc4c3)nc3ccc(C(=O)NCc4cccc(C(N)=O)c4)cc32)C1	CSF1R autoinhibited	binding	competition with immobilised ligand	1 µM	80
FC(F)(F)Oc1cccc(-c2cnc3ccc(-c4ccncc4)nn23)c1	CSF1R	cell-free assay	competition with immobilised ligand	5 µM	59
CO[C@@H](C)c1c(Nc2ccc([C@@H](N(C)C(=O)C3CCS(=O)(=O)CC3)C(F)(F)F)cc2)cnc2cc(Cl)nn12	CSF1R	cell-free assay	competition with immobilised ligand	1 µM	72
C[C@H]1CCN(c2nccc(-c3cnn4ncccc34)n2)C1	CSF1R	binding	–	1 µM	100
CC(=O)Nc1c(C(C)=O)c(=O)n(C)c2nc(-c3ccc(Cl)cc3Cl)c(-c3ccc(Cl)cc3)cc12	CSF1R	cell-free assay	competition with immobilised ligand	1 µM	100
Nc1ncc2c(n1)-c1c([nH]c3ccc(C#CC4CC4)cc13)CCCC2	CSF1R	binding	competition with immobilised ligand	1 µM	98
CCS(=O)(=O)c1cc2cc(C[C@@](O)(CC(C)(C)c3ccc(F)cc3C(N)=O)C(F)(F)F)[nH]c2cn1	CSF1R	cell-free assay	competition with immobilised ligand	1 µM	100
Cc1cnc(Nc2ccc(C(=O)N3CCC(N4CCCC4)CC3)cc2)nc1-c1cc2ccccc2s1	CSF1R autoinhibited	binding	competition with immobilised ligand	1 µM	45
